Measurements: ChEMBL document CHEMBL4052665, “Synthesis and pharmacological evaluation of glycine amide derivatives as novel vascular adhesion protein-1 inhibitors without CYP3A4 and CYP2C19 inhibition” (Bioorg Med Chem, 2017)
Active and inactive are the calls of the source. The rule behind the calls is not given here.

Experiments:
[1] = biological target: T1, Amine oxidase [copper-containing] 3 (Homo sapiens, UniProt Q16853); test: Inhibition of human VAP-1 expressed in CHO cells using 14C-benzylamine as substrate preincubated for 20 mins followed by substrate addition measured after 1 hr by scintillation spectrometric analysis; format: cell-based
T1 sequence (Q16853 whole entry): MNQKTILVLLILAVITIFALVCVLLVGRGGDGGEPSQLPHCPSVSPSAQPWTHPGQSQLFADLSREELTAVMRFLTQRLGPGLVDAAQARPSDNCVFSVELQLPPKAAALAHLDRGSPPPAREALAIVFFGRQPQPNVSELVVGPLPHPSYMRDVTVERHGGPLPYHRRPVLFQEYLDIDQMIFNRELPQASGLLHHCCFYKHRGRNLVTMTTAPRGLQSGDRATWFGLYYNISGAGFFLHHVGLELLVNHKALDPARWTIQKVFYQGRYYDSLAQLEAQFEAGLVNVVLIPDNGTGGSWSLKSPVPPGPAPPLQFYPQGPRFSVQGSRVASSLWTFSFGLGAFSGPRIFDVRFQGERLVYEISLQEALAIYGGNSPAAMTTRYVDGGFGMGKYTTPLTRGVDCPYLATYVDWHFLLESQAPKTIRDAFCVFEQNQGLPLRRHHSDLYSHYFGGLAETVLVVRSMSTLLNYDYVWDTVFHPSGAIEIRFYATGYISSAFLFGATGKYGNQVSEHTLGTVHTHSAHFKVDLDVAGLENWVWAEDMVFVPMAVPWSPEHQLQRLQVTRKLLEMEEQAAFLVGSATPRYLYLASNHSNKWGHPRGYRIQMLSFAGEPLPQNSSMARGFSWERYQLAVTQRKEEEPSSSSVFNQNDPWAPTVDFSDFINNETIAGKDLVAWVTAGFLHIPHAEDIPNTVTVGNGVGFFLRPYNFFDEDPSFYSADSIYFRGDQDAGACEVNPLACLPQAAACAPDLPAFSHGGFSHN

[2] = biological target: CYP2C19 (Homo sapiens, UniProt P33261); test: Inhibition of CYP2C19 in human liver microsomes assessed as residual activity at 5 uM using S-mephenytoin as substrate after 20 mins by LC-MS/MS analysis; format: ADME; settings: probe S-mephenytoin, read-out: Activity
Procedure, shortened: (§1)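 Pooled human liver microsomes (0.1 mg/mL) in 100 mM Na-K phosphate pH 7.4 with 1 mM NADPH. Test compound at 5 μM was co-incubated with a probe cocktail including midazolam (1.5 μM) and S-mephenytoin (30 μM) at 37 °C for 20 min. The reaction was stopped with 80% acetonitrile. 1'-Hydroxymidazolam (CYP3A4) and 4'-hydroxymephenytoin (CYP2C19) were measured by LC-MS/MS. Residual activity = activity with compound / vehicle activity × 100.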

[3] = biological target: CYP3A4 (Homo sapiens, UniProt P08684); test: Inhibition of CYP3A4 in human liver microsomes assessed as residual activity at 5 uM using midazolam as substrate after 20 mins by LC-MS/MS analysis; format: ADME; settings: probe midazolam, read-out: Activity; procedure, shortened: as §1
[4] = Aqueous solubility of the compound in solution at pH 6.8; format: physicochemical
[5] = biological target: T2, Amine oxidase [copper-containing] 3 (Rattus norvegicus, UniProt O08590); test: Inhibition of rat VAP-1 expressed in CHO cells using 14C-benzylamine as substrate preincubated for 20 mins followed by substrate addition measured after 1 hr by scintillation spectrometric analysis; format: cell-based
T2 sequence (O08590 whole entry): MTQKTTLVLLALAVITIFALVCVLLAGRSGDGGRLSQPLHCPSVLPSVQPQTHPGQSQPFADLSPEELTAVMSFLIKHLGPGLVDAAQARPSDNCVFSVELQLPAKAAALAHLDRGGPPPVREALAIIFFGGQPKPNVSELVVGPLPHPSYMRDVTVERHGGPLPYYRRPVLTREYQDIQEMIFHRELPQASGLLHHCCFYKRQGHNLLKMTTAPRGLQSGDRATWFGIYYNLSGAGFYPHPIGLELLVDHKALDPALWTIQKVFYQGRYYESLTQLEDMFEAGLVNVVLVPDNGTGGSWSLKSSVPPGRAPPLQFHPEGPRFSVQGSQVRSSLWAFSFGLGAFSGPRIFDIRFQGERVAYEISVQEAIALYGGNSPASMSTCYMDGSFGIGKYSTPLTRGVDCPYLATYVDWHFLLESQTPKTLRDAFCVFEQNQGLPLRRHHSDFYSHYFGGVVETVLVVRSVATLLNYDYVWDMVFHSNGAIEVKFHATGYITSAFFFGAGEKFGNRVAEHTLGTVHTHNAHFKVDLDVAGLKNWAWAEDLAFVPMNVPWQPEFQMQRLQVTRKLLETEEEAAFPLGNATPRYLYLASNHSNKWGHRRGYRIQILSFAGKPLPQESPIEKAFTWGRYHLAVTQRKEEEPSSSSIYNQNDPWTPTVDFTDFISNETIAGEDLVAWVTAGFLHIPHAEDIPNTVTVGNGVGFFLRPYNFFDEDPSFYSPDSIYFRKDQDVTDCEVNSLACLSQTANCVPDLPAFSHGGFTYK

[6] = tested on: Rattus norvegicus; test: Inhibition of VAP-1 in Wistar rat plasma at 1 mg/kg, po using 14C-benzylamine as substrate preincubated for 20 mins followed by substrate addition measured after 1 hr by scintillation spectrometric analysis; format: functional
Procedure, shortened: (§2)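 Male Wistar rats (n = 4) dosed orally. Tail-vein blood was taken under ether anaesthesia before dosing and at 1 or 6 h after. Plasma was kept at -80 °C. 100 μL plasma was reacted with 14C-benzylamine at 37 °C for 2 h. Non-specific activity was measured with 1 mmol/L FR299676 and subtracted. 14C-Benzaldehyde was counted by liquid scintillation. Inhibition ratio = fall from the pre-dose activity, in %.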

[7] = tested on: Rattus norvegicus; test: Inhibition of VAP-1 in Wistar rat plasma at 1 mg/kg, po using 14C-benzylamine as substrate preincubated for 20 mins followed by substrate addition measured after 6 hr by scintillation spectrometric analysis; format: functional; procedure, shortened: as §2
[8] = Aqueous solubility of the compound in solution at pH 6.8 in presence of 15 mM sodium taurocholate; format: physicochemical; settings: aqueous solution with 15 mM sodium taurocholate
[9] = tested on: Rattus norvegicus; test: Inhibition of VAP-1 in Wistar rat plasma at 0.3 mg/kg, po using 14C-benzylamine as substrate preincubated for 20 mins followed by substrate addition measured after 6 hr by scintillation spectrometric analysis; format: functional; procedure, shortened: as §2
[10] = tested on: Rattus norvegicus; test: Inhibition of VAP-1 in Wistar rat plasma at 0.3 mg/kg, po using 14C-benzylamine as substrate preincubated for 20 mins followed by substrate addition measured after 1 hr by scintillation spectrometric analysis; format: functional; procedure, shortened: as §2
[11] = AUC (0 to 24 hrs) in Wistar rat at 1 mg/kg, iv by LC-MS/MS analysis; format: ADME, organism-based; design: dose 1 mg/kg, time < 24 hr, route intravenous; settings: in vivo
Procedure, shortened: (§3)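 Male Wistar rats, fasted about 18 h, dosed at 1 mg/kg iv (solution in 5% DMSO in water) or orally, n = 3. Plasma was deproteinated with acetonitrile and the compound was quantified by LC-MS/MS. Parameters came from non-compartmental analysis.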

[12] = tested on: Rattus norvegicus; test: In vivo inhibition of VAP-1 in STZ-induced diabetic Sprague-Dawley rat assessed as reduction in proteinuria progression at 0.3 to 1 mg/kg, po for 4 weeks measured after 24 hrs by Bradford colorimetric assay; format: functional, organism-based
Procedure, shortened: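 Male SD rats (6 weeks old) given STZ 65 mg/kg ip in citrate-buffered saline pH 4.5; sham rats got buffer. Groups were set by plasma glucose and body weight at day 3. Dosing was oral in 0.5% MC, 5 mL/kg, once daily for 4 weeks. 24-h metabolic-cage urine was collected in week 4 and protein measured by Bradford assay; excretion = concentration × urine volume. Mean ± SEM; Dunnett's test against STZ control.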

[13] = Plasma concentration in Wistar rat at 1 mg/kg, po after 6 hrs post dose by LC-MS/MS analysis; format: ADME, organism-based; procedure, shortened: as §3
[14] = Oral bioavailability in Wistar rat at 1 mg/kg by LC-MS/MS analysis; format: ADME, organism-based; settings: in vivo; procedure, shortened: as §3
[15] = Plasma concentration in Wistar rat at 1 mg/kg, po after 1 hr post dose by LC-MS/MS analysis; format: ADME, organism-based; procedure, shortened: as §3
[16] = Total clearance in Wistar rat at 1 mg/kg, iv by LC-MS/MS analysis; format: ADME, organism-based; settings: in vivo; procedure, shortened: as §3
[17] = Volume of distribution at steady state in Wistar rat at 1 mg/kg, iv by LC-MS/MS analysis; format: ADME, organism-based; settings: in vivo, read-out: Vdss; procedure, shortened: as §3
[18] = Half life in Wistar rat at 1 mg/kg, iv by LC-MS/MS analysis; format: ADME, organism-based; settings: in vivo; procedure, shortened: as §3
[19] = AUC (0 to 24 hrs) in Wistar rat at 1 mg/kg, po by LC-MS/MS analysis; format: ADME, organism-based; design: dose 1 mg/kg, time < 24 hr, route oral; settings: in vivo; procedure, shortened: as §3
[20] = Cmax in Wistar rat at 1 mg/kg, po by LC-MS/MS analysis; format: ADME, organism-based; design: dose 1 mg/kg, route oral; settings: in vivo; procedure, shortened: as §3
[21] = tested on: Rattus norvegicus; test: In vivo inhibition of VAP-1 in STZ-induced diabetic Sprague-Dawley rat plasma at 0.3 to 1 mg/kg, po for 4 weeks measured after 24 hrs after final dose using 14C-benzylamine as substrate by scintillation spectrometric analysis; format: functional, organism-based
Procedure, shortened: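 STZ-diabetic SD rats (65 mg/kg ip) dosed orally once daily for 4 weeks in 0.5% MC. Suborbital blood was taken under ether 24 h after the last dose. 50 μL plasma was reacted with 14C-benzylamine at 37 °C for 1 h, minus non-specific activity measured with 1 mmol/L FR299676. Liquid scintillation counting; mean ± SEM, Dunnett's test against STZ control.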

[22] = Half life in Wistar rat at 1 mg/kg, po by LC-MS/MS analysis; format: ADME, organism-based; settings: in vivo; procedure, shortened: as §3

CYP3A4, sequence (P08684 whole entry): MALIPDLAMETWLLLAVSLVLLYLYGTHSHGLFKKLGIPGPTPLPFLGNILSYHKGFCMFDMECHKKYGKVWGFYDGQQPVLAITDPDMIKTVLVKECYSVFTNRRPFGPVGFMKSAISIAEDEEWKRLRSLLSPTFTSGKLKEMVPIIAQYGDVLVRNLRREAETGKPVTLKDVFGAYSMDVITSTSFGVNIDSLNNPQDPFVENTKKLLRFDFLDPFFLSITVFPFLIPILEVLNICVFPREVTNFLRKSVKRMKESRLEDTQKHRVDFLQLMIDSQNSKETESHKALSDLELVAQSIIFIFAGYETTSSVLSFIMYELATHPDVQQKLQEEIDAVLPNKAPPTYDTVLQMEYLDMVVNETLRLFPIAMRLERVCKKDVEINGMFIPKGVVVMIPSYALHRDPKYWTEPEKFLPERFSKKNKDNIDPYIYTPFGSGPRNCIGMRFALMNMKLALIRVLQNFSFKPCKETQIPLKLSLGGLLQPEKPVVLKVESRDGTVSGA
CYP2C19, sequence (P33261 whole entry): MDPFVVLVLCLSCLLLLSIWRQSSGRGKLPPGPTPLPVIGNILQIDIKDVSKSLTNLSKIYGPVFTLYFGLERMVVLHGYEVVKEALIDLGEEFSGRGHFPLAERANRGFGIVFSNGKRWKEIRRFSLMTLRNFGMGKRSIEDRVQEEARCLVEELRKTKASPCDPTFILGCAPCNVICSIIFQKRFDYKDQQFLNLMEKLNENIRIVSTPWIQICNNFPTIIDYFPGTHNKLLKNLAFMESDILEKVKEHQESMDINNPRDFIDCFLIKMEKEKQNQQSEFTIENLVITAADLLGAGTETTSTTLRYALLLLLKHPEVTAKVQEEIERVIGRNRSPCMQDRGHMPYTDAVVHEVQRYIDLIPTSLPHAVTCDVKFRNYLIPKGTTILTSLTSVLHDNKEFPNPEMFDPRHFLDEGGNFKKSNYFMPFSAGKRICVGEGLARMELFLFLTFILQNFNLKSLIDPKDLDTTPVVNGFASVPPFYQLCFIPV

Structure (SMILES): CN(Cc1cccc(-c2cnc(N3CCC[C@@H]3CO)nc2)c1)C(=O)CN
- IC50 [1]: 300 nM

Structure (SMILES): CN(Cc1cccc(-c2cnc(N3CCC[C@H]3CO)nc2)c1)C(=O)CN
- IC50 [1]: 240 nM

Structure (SMILES): CN(Cc1cccc(-c2cnc(N3CCC(C(=O)O)CC3)nc2)c1)C(=O)CN
- activity at 20 min, 5 µM [2]: 104%
- IC50 [1]: 1700 nM
- activity at 20 min, 5 µM [3]: 112%

Structure (SMILES): CN(Cc1cccc(-c2cnc(N3CCCCC3)nc2)c1)C(=O)CN
- IC50 [1]: 250 nM

Structure (SMILES): CN(Cc1cccc(-c2ccc(N3CCOCC3)cc2)c1)C(=O)CN
- activity at 20 min, 5 µM [2]: 63%
- activity at 20 min, 5 µM [3]: 57%

Structure (SMILES): CN(Cc1cccc(-c2cnc(N3CCN(c4ccc(C(=O)O)cc4)CC3)nc2)c1)C(=O)CN.Cl.Cl
- activity at 20 min, 5 µM [2]: 106%
- solubility [4]: < 1 µM
- IC50 [5]: 10 nM
- inhibition in vivo at 1 mg/kg [6]: 68%
- inhibition in vivo at 1 mg/kg [7]: 60%
- solubility [8]: < 1 µM
- IC50 [1]: 24 nM
- activity at 20 min, 5 µM [3]: 100%

Structure (SMILES): CN(Cc1cccc(-c2cnc(N3CCN(c4ccc(C(=O)O)cc4Cl)CC3)nc2)c1)C(=O)CN.Cl.Cl
- inhibition in vivo at 0.3 mg/kg [9]: 62%
- inhibition in vivo at 0.3 mg/kg [10]: 64%
- activity at 20 min, 5 µM [2]: 109%
- AUC(0-t) at 24 h [11]: 1920 ng·h/mL
- inhibition [12]: Active
- concentration at 6 h [13]: 7.1 ng/mL
- solubility [4]: 2.3 µM
- bioavailability [14]: 17.4%
- inhibition in vivo at 1 mg/kg [6]: 96%
- concentration at 1 h [15]: 111 ng/mL
- clearance [16]: 8.69 mL/min/kg
- inhibition in vivo at 1 mg/kg [7]: 93%
- Vd [17]: 0.386 L/kg
- solubility [8]: 89.6 µM
- half-life [18]: 1.39 h
- AUC(0-t) at 24 h [19]: 334 ng·h/mL
- Cmax [20]: 113 ng/mL
- inhibition [21]: Active
- half-life [22]: 1.29 h
- activity at 20 min, 5 µM [3]: 98%

Structure (SMILES): CN(Cc1cccc(-c2cnc(N3CCC(CCC(=O)O)CC3)nc2)c1)C(=O)CN
- activity at 20 min, 5 µM [2]: 119%
- IC50 [1]: 140 nM
- activity at 20 min, 5 µM [3]: 108%

Structure (SMILES): CN(Cc1cccc(-c2ccc(N3CCOCC3)cc2)n1)C(=O)CN
- IC50 [5]: 160 nM
- IC50 [1]: 2000 nM
